Key:
Assay type in all cases: functional
MOLT-4 = assay: Growth inhibition of human MOLT4 cells at 10 uM after 48 hrs by sulforhodamine B assay relative to control; settings: MOLT-4, 48 h, read-out: GI
Summary of the method: (§1)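 NCI-60 human cancer cell line screen, single-dose pass: cells exposed to 10 μM for 48 h. Cellular protein content read out by sulforhodamine B staining, and growth inhibition expressed relative to untreated control.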

COLO 205 [1] = assay: Growth inhibition of human COLO205 cells at 10 uM after 48 hrs by sulforhodamine B assay relative to control; settings: COLO 205, 48 h, read-out: GI
Summary of the method: (§2)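 NCI-60 single-dose screen at 10 μM for 48 h. Percent growth inhibition was measured by sulforhodamine B staining of cellular protein.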

HCT-116 = assay: Growth inhibition of human HCT116 cells at 10 uM after 48 hrs by sulforhodamine B assay relative to control; settings: HCT-116, 48 h, read-out: GI; summary of the method: as §2
HCT-15 [2] = assay: Growth inhibition of human HCT15 cells at 10 uM after 48 hrs by sulforhodamine B assay relative to control; settings: HCT-15, 48 h, read-out: GI; summary of the method: as §2
HT-29 = assay: Growth inhibition of human HT-29 cells at 10 uM after 48 hrs by sulforhodamine B assay relative to control; settings: HT-29, 48 h, read-out: GI; summary of the method: as §2
SW-620 = assay: Growth inhibition of human SW620 cells at 10 uM after 48 hrs by sulforhodamine B assay relative to control; settings: SW-620, 48 h, read-out: GI
Summary of the method: (§3)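 NCI-60 human cancer cell line screen, single dose of 10 μM for 48 h. Cellular protein content read by sulforhodamine B staining; growth inhibition expressed relative to untreated control.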

SF-295 = assay: Growth inhibition of human SF295 cells at 10 uM after 48 hrs by sulforhodamine B assay relative to control; settings: SF-295, 48 h, read-out: GI; summary of the method: as §1
Malme-3M = assay: Growth inhibition of human MALME-3M cells at 10 uM after 48 hrs by sulforhodamine B assay relative to control; settings: read-out: GI; summary of the method: as §2
MDA-MB-435 = assay: Growth inhibition of human MDA-MB-435 cells at 10 uM after 48 hrs by sulforhodamine B assay relative to control; settings: MDA-MB-435, 48 h, read-out: GI; summary of the method: as §1
SK-MEL-2 = assay: Growth inhibition of human SK-MEL-2 cells at 10 uM after 48 hrs by sulforhodamine B assay relative to control; settings: SK-MEL-2, 48 h, read-out: GI; summary of the method: as §1
SK-MEL-5 = assay: Growth inhibition of human SK-MEL-5 cells at 10 uM after 48 hrs by sulforhodamine B assay relative to control; settings: SK-MEL-5, 48 h, read-out: GI; summary of the method: as §1
OVCAR-4 [3] = assay: Growth inhibition of human OVCAR4 cells at 10 uM after 48 hrs by sulforhodamine B assay relative to control; settings: OVCAR-4, 48 h, read-out: GI; summary of the method: as §1
OVCAR-5 [4] = assay: Growth inhibition of human OVCAR5 cells at 10 uM after 48 hrs by sulforhodamine B assay relative to control; settings: OVCAR-5, 48 h, read-out: GI; summary of the method: as §1
SK-OV-3 = assay: Growth inhibition of human SKOV3 cells at 10 uM after 48 hrs by sulforhodamine B assay relative to control; settings: SK-OV-3, 48 h, read-out: GI; summary of the method: as §1
SN12C = assay: Growth inhibition of human SN12C cells at 10 uM after 48 hrs by sulforhodamine B assay relative to control; settings: read-out: GI; summary of the method: as §1
TK-10 = assay: Growth inhibition of human TK10 cells at 10 uM after 48 hrs by sulforhodamine B assay relative to control; settings: TK-10, 48 h, read-out: GI; summary of the method: as §3
UO-31 [5] = assay: Growth inhibition of human UO31 cells at 10 uM after 48 hrs by sulforhodamine B assay relative to control; settings: UO-31, 48 h, read-out: GI; summary of the method: as §3
DU-145 = assay: Growth inhibition of human DU145 cells at 10 uM after 48 hrs by sulforhodamine B assay relative to control; settings: DU-145, 48 h, read-out: GI; summary of the method: as §2
RPMI-8226 = assay: Growth inhibition of human RPMI8226 cells after 48 hrs by sulforhodamine B assay; settings: RPMI-8226, 48 h
Summary of the method: (§4)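 NCI-60 panel follow-up: five concentrations from 10 nM to 100 μM, 48 h exposure. Growth read by sulforhodamine B protein staining. GI50 derived from the concentration-response, with the concentration for total growth inhibition (TGI) also recorded when below 100 μM.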

NCI-H322M = assay: Growth inhibition of human NCI-H322M cells after 48 hrs by sulforhodamine B assay; summary of the method: as §4
NCI-H460 = assay: Growth inhibition of human NCI-H460 cells after 48 hrs by sulforhodamine B assay; settings: NCI-H460, 48 h; summary of the method: as §4
COLO 205 [6] = assay: Growth inhibition of human COLO205 cells after 48 hrs by sulforhodamine B assay; settings: COLO 205, 48 h
Summary of the method: (§5)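 NCI-60 panel screen. Cells were exposed for 48 h at five concentrations between 10 nM and 100 μM. Cellular protein was read by sulforhodamine B staining, and GI50 and total growth inhibition (TGI) concentrations were derived.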

HCT-15 [7] = assay: Growth inhibition of human HCT15 cells after 48 hrs by sulforhodamine B assay; settings: HCT-15, 48 h; summary of the method: as §5
SF-539 = assay: Growth inhibition of human SF539 cells after 48 hrs by sulforhodamine B assay; settings: SF-539, 48 h; summary of the method: as §4
SK-MEL-28 = assay: Growth inhibition of human SK-MEL-28 cells after 48 hrs by sulforhodamine B assay; settings: SK-MEL-28, 48 h; summary of the method: as §4
OVCAR-4 [8] = assay: Growth inhibition of human OVCAR4 cells after 48 hrs by sulforhodamine B assay; settings: OVCAR-4, 48 h; summary of the method: as §4
OVCAR-5 [9] = assay: Growth inhibition of human OVCAR5 cells after 48 hrs by sulforhodamine B assay; settings: OVCAR-5, 48 h; summary of the method: as §4
OVCAR-8 = assay: Growth inhibition of human OVCAR8 cells after 48 hrs by sulforhodamine B assay; settings: OVCAR-8, 48 h; summary of the method: as §4
CAKI-1 = assay: Growth inhibition of human CAKI-1 cells after 48 hrs by sulforhodamine B assay; settings: CAKI-1, 48 h; summary of the method: as §5
RXF 393 = assay: Growth inhibition of human RXF393 cells after 48 hrs by sulforhodamine B assay; settings: RXF 393, 48 h; summary of the method: as §4
UO-31 [10] = assay: Growth inhibition of human UO31 cells after 48 hrs by sulforhodamine B assay; settings: UO-31, 48 h
Summary of the method: (§6)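 NCI-60 panel cells treated at five concentrations from 10 nM to 100 μM for 48 h. Read-out by sulforhodamine B protein stain. GI50 and total growth inhibition (TGI, if below 100 μM) taken from the concentration-response data.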

BT-549 = assay: Growth inhibition of human BT549 cells after 48 hrs by sulforhodamine B assay; settings: BT-549, 48 h; summary of the method: as §5
T47D = assay: Growth inhibition of human T47D cells after 48 hrs by sulforhodamine B assay; summary of the method: as §6
MDA-MB-468 = assay: Growth inhibition of human MDA-MB-468 cells after 48 hrs by sulforhodamine B assay; settings: MDA-MB-468, 48 h; summary of the method: as §4

Row | Compound | inhibition of growth at 10 µM (MOLT-4) [%] | inhibition of growth at 10 µM (COLO 205 [1]) [%] | inhibition of growth at 10 µM (HCT-116) [%] | inhibition of growth at 10 µM (HCT-15 [2]) [%] | inhibition of growth at 10 µM (HT-29) [%] | inhibition of growth at 10 µM (SW-620) [%] | inhibition of growth at 10 µM (SF-295) [%] | inhibition of growth at 10 µM (Malme-3M) [%] | inhibition of growth at 10 µM (MDA-MB-435) [%] | inhibition of growth at 10 µM (SK-MEL-2) [%] | inhibition of growth at 10 µM (SK-MEL-5) [%] | inhibition of growth at 10 µM (OVCAR-4 [3]) [%] | inhibition of growth at 10 µM (OVCAR-5 [4]) [%] | inhibition of growth at 10 µM (SK-OV-3) [%] | inhibition of growth at 10 µM (SN12C) [%] | inhibition of growth at 10 µM (TK-10) [%] | inhibition of growth at 10 µM (UO-31 [5]) [%] | inhibition of growth at 10 µM (DU-145) [%] | GI50 (RPMI-8226) [µM] | GI50 (NCI-H322M) [µM] | further results
1 | COc1ccccc1S(=O)(=O)Nc1ccc2c(c1)CN(C)C(=O)N2 | 61.6 | 61.6 | 50.3 | 59.2 | 77.2 | 40.6 | 94.7 | 67.8 | 65.8 | 52.4 | 59.5 | 56.9 | 25.5 | 50.9 | 46.8 | 82.7 | 89.8 | 22.2 | 2.2 | 6 | GI50 (NCI-H460): 9.3 µM; GI50 (COLO 205 [6]): 3 µM; GI50 (HCT-15 [7]): 3.2 µM; GI50 (SF-539): 4.5 µM; GI50 (SK-MEL-28): 6.2 µM; GI50 (OVCAR-4 [8]): 6.3 µM; GI50 (OVCAR-5 [9]): 10.5 µM; GI50 (OVCAR-8): 9.1 µM; GI50 (CAKI-1): 3.6 µM; GI50 (RXF 393): 7.9 µM; GI50 (UO-31 [10]): 1.1 µM; GI50 (BT-549): 14.8 µM; GI50 (T47D): 3.7 µM; GI50 (MDA-MB-468): 1.5 µM; TGI (MDA-MB-468): 47.9 µM
2 | Cc1noc(C)c1-c1cc(O)cc(C(O)c2ccccc2)c1 (stereo unspecified) | 41.3 | 62.9 | 42 | 63.3 | 65.4 | 27.9 | 57.5 | 40 | 56.1 | 39.6 | 45.8 | 67.5 | 26.7 | 56.3 | 25.5 | 87.4 | 83.1 | 12.5 | 1.94 | 8.41 | TGI (RPMI-8226): 9.7 µM; GI50 (NCI-H460): 25.1 µM; GI50 (COLO 205 [6]): 5.25 µM; GI50 (HCT-15 [7]): 3.52 µM; GI50 (SF-539): 4.56 µM; GI50 (SK-MEL-28): 9.15 µM; GI50 (OVCAR-4 [8]): 6.35 µM; GI50 (OVCAR-5 [9]): 31.8 µM; GI50 (OVCAR-8): 8.33 µM; GI50 (CAKI-1): 4.58 µM; GI50 (RXF 393): 17.2 µM; GI50 (UO-31 [10]): 4.58 µM; GI50 (BT-549): 28.2 µM; GI50 (T47D): 7.7 µM; GI50 (MDA-MB-468): 1.89 µM; TGI (MDA-MB-468): 40.6 µM
